The record followed here is ChEMBL document CHEMBL5705905, “Pharmacological targeting of kinases MST1 and MST2 augments tissue repair and regeneration” (Sci Transl Med, 2016).

Calls of active or inactive are those of the source. No cut-off for these calls is given here.

The nature of series [1]: Clearance in male Sprague-Dawley rat at 5 mg/kg, iv measured for 24 hrs by LC-MS/MS analysis. Type of series: ADME, organism-based. Particulars: in vivo. In outline: (§1)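 Sprague-Dawley rats, single intravenous or oral dose. Parameters (half-life, AUC, bioavailability) reported in a supplementary table.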
Series [2] concerns the target T1, Serine/threonine-protein kinase 4 (Homo sapiens, UniProt Q13043).
T1 sequence (Q13043 whole entry): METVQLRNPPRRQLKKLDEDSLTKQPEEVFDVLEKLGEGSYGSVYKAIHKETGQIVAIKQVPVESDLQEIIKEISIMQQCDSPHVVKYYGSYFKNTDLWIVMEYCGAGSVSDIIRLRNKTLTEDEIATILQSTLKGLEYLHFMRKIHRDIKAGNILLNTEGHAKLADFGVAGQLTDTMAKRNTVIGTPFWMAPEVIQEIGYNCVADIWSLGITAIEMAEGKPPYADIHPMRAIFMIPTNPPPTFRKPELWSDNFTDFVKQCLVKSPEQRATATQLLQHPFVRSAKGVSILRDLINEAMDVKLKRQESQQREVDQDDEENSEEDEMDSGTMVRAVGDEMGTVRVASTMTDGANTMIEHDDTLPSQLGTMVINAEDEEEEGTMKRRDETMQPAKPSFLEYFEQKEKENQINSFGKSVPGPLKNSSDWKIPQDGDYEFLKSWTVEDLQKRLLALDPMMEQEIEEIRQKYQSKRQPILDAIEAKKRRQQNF
In words: Inhibition of recombinant His-tagged full-length MST1 (unknown origin) expressing in Escherichia coli assessed as MOB1a phosphorylation level incubated for 30 min in the presence of 300 uM ATP by immunoblot analysis. (A western blot detects proteins with antibodies after separation by electrophoresis.)

The target in series [3] is Serine/threonine-protein kinase Sgk2 (Homo sapiens) (UniProt Q9HBY8). In words: Inhibition of SGK2 (unknown origin) assessed as remaining activity at 1 uM by Kinome scan method relative to control.
Sequence of Serine/threonine-protein kinase Sgk2 (Homo sapiens) (Q9HBY8 whole entry): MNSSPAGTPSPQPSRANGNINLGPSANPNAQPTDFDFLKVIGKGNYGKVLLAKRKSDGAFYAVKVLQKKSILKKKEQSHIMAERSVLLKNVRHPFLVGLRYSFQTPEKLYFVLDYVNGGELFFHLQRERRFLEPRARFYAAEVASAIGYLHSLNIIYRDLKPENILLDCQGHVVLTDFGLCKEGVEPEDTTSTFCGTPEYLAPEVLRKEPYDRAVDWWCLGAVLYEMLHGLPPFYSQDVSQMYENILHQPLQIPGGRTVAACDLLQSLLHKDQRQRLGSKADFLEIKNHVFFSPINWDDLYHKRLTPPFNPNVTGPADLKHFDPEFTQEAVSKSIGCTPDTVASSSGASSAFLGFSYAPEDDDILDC
Series [4] has as its target Mast/stem cell growth factor receptor Kit (Homo sapiens) (UniProt P10721). In words: Inhibition of KIT-autoinhibited (unknown origin) assessed as remaining activity at 1 uM by Kinome scan method relative to control.
For series [5], the target named is Serine/threonine-protein kinase PLK3 (Homo sapiens) (UniProt Q9H4B4). The experiment in a line: Inhibition of PLK3 (unknown origin) assessed as remaining activity at 1 uM by Kinome scan method relative to control.
The target in series [6] is Dual specificity protein kinase CLK4 (Homo sapiens) (UniProt Q9HAZ1). In words: Inhibition of CLK4 (unknown origin) assessed as remaining activity at 1 uM by Kinome scan method relative to control. The method in brief: (§2)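 Active-site-dependent competition-binding profiling (KINOMEscan) at 1 μM against a 468-kinase panel; compound supplied from a 10 mM DMSO stock. Read-out is ctrl% = (test signal − positive control signal)/(negative control signal − positive control signal) × 100. DMSO is the negative control (100%) and a control compound the positive control (0%). Lower ctrl% means tighter binding.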

The subject of series [7] is Mus musculus. The experiment in a line: In vivo inhibition of MST1/2 in mouse assessed as YAP phosphorylation level at 1 mg/kg, ip administration and measured after between 1.5 to 6 hrs by immunoblot analysis. The format is functional, organism-based. Particulars: time 1.5-6 hrs. In outline:
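Wild-type mice received 1 mg/kg intraperitoneally, with vehicle of 0.1% citric acid aqueous solution containing 20% Kolliphor HS 15. Livers were harvested over 0–12 h and lysates immunoblotted for p-MOB1 and p-YAP, normalized to control. Means ± SD, n = 3.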

Series [8] concerns the target Myosin light chain kinase (Homo sapiens) (UniProt Q32MK0). The experiment in a line: Inhibition of MLCK (unknown origin) assessed as remaining activity at 1 uM by Kinome scan method relative to control.
In series [9] the test system is Mus musculus. The experiment in a line: Anti-colitis activity against DSS-induced mouse assessed as high number in nuclear YAP-positive cells at 1 mg/kg, ip administrated daily for 8 days by IHC staining. Particulars: Colon, time 8.0 day. The format is functional, organism-based. The method in brief: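 Wild-type mice received oral DSS for 7 days with vehicle or 1 mg/kg daily. Colon sections were stained by IHC for YAP, BrdU and Ki67, and positive cells were quantified per animal. Means ± SD, n = 10, Student's t test.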

Series [10] addresses Cyclin-dependent kinase-like 1 (Homo sapiens) (UniProt Q00532). In words: Inhibition of CDKL1 (unknown origin) assessed as remaining activity at 1 uM by Kinome scan method relative to control. In outline:
as §2

Series [11] relates to Mus musculus. In words: Anti-colitis activity against DSS-induced mouse assessed as cancerous phenotype at 1 mg/kg, ip administrated daily for 1 week. Type of series: functional, organism-based. As to conditions: Colon, time 1.0 weeks. The method in brief: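 DSS given orally for 7 days. Mice received 1 mg/kg intraperitoneally daily for 1 week. Animals were followed for more than 10 months for cancerous phenotypes.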

The nature of series [12]: Inhibition of recombinant His-tagged full-length MST1 D109A mutant (unknown origin) expressing in Escherichia coli assessed as MOB1 phosphorylation level incubated for 15 min by immunoblot analysis. On the set-up: species or system Homo sapiens.
Series [13] deals with Tyrosine-protein kinase Blk (Homo sapiens) (UniProt P51451). The experiment in a line: Inhibition of BLK (unknown origin) assessed as remaining activity at 1 uM by Kinome scan method relative to control. The method in brief: (§3)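 Active-site-dependent competition-binding (KINOMEscan) panel of 468 kinases, test compound at 1 μM (from a 10 mM DMSO stock). Read-out is ctrl% = (test signal − positive control signal)/(negative control signal − positive control signal) × 100. DMSO is the negative control (100%) and a control compound is the positive control (0%). Lower ctrl% means tighter binding.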

Series [14] is described as follows: AUC (0 to infinity) in male Sprague-Dawley rat at 5 mg/kg, iv measured for 24 hrs by LC-MS/MS analysis. The format is ADME, organism-based. As to conditions: in vivo. In outline:
as §1

Series [15] can be described thus: Cmax in male Sprague-Dawley rat at 5 mg/kg, iv measured for 24 hrs by LC-MS/MS analysis. The format is ADME, organism-based. Particulars: in vivo. The method in brief:
as §1

Series [16] relates to Phosphatidylinositol 4,5-bisphosphate 3-kinase catalytic subunit alpha isoform (Homo sapiens), P42336 [C420R]. In words: Inhibition of PIK3CA C420R mutant (unknown origin) assessed as remaining activity at 1 uM by Kinome scan method relative to control.
Sequence of Phosphatidylinositol 4,5-bisphosphate 3-kinase catalytic subunit alpha isoform (Homo sapiens), P42336 [C420R] (P42336 whole entry C420R, canonical isoform): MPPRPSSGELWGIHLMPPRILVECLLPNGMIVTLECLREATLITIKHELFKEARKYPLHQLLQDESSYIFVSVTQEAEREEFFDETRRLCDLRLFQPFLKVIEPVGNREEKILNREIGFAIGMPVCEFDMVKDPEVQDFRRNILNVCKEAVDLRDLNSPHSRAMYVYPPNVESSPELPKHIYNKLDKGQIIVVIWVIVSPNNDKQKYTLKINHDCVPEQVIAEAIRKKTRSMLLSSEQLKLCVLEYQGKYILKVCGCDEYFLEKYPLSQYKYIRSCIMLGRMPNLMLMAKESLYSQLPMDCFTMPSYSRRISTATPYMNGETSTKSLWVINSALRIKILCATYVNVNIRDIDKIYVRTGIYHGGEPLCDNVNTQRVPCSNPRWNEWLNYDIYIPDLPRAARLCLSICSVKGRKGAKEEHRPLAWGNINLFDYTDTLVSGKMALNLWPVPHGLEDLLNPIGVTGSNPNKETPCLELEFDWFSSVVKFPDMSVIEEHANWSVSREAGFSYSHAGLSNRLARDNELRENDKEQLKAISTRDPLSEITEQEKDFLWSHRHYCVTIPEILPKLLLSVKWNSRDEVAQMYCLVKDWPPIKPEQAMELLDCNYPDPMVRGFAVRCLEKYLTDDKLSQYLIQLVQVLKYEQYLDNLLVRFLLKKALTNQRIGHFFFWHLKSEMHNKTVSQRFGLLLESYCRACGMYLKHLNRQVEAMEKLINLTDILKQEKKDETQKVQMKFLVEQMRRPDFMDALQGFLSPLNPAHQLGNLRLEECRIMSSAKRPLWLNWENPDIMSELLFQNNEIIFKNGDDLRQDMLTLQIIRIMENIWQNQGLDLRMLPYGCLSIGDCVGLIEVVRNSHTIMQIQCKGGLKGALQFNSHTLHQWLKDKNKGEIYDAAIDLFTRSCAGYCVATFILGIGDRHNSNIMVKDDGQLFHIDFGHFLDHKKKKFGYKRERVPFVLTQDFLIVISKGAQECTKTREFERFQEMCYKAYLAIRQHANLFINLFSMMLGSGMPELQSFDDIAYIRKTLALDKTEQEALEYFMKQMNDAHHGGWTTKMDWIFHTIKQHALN
The target of series [17] is Serine/threonine-protein kinase 25 (Homo sapiens) (UniProt O00506). In words: Inhibition of YSK1 (unknown origin) assessed as remaining activity at 1 uM by Kinome scan method relative to control.
Sequence of Serine/threonine-protein kinase 25 (Homo sapiens) (O00506 whole entry, looked up): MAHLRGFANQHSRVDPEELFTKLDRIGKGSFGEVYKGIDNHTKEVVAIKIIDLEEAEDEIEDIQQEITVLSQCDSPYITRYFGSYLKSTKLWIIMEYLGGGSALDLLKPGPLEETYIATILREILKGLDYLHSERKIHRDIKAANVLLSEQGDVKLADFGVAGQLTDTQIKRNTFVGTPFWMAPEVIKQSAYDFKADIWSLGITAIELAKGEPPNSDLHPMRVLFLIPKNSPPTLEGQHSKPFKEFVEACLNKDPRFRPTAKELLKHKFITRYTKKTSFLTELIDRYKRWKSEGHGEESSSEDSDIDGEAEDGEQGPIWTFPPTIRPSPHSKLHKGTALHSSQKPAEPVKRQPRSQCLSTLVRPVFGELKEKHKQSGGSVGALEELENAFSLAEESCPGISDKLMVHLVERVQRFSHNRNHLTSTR
Series [18] deals with Epidermal growth factor receptor (Homo sapiens), P00533 [L858R]. The experiment in a line: Inhibition of EGFR L858R mutant (unknown origin) assessed as remaining activity at 1 uM by Kinome scan method relative to control.
The target of series [19] is Tyrosine-protein kinase ABL1 (Homo sapiens, UniProt P00519, Q252H). The experiment in a line: Binding affinity to phosphorylated ABL1 Q252H mutant (unknown origin) assessed as dissociation constant.
Series [20] concerns the target Bone morphogenetic protein receptor type-1B (Homo sapiens) (UniProt O00238). The experiment in a line: Inhibition of BMPR1B (unknown origin) assessed as remaining activity at 1 uM by Kinome scan method relative to control. In outline: as §3
The species named for series [21] is Homo sapiens. The experiment in a line: Inhibition of recombinant His-tagged full-length MST1 Y101F mutant (unknown origin) expressing in Escherichia coli assessed as GST-tagged MOB1 phosphorylation level at 0.01 to 1 uM incubated for 15 min by immunoblot analysis. Particulars: dose 0.01-1 µM.
Series [22] addresses Bone morphogenetic protein receptor type-2 (Homo sapiens) (UniProt Q13873). In words: Inhibition of BMPR2 (unknown origin) assessed as remaining activity at 1 uM by Kinome scan method relative to control. In outline: as §3

Sequence of Myosin light chain kinase (Homo sapiens) (Q32MK0 whole entry): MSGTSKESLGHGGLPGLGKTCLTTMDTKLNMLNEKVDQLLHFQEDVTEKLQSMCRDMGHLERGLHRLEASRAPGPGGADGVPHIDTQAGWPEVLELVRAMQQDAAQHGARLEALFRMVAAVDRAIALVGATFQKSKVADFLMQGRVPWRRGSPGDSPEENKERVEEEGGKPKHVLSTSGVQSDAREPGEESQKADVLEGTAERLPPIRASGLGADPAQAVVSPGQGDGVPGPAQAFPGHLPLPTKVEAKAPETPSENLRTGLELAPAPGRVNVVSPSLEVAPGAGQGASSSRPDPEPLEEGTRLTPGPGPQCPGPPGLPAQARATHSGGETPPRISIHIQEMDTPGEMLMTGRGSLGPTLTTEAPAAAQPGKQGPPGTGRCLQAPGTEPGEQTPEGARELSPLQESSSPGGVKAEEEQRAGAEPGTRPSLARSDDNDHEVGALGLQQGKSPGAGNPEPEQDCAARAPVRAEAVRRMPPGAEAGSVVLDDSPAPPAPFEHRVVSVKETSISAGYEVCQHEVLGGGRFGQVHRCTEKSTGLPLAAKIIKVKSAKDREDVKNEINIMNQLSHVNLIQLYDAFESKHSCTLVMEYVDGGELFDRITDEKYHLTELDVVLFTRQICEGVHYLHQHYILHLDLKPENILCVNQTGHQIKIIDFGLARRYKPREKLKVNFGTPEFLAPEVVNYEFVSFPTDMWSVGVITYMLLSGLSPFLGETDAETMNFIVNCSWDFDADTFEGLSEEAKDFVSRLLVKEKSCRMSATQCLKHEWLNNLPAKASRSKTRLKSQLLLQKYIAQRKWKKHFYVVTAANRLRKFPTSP
Sequence of Bone morphogenetic protein receptor type-2 (Homo sapiens) (Q13873 whole entry): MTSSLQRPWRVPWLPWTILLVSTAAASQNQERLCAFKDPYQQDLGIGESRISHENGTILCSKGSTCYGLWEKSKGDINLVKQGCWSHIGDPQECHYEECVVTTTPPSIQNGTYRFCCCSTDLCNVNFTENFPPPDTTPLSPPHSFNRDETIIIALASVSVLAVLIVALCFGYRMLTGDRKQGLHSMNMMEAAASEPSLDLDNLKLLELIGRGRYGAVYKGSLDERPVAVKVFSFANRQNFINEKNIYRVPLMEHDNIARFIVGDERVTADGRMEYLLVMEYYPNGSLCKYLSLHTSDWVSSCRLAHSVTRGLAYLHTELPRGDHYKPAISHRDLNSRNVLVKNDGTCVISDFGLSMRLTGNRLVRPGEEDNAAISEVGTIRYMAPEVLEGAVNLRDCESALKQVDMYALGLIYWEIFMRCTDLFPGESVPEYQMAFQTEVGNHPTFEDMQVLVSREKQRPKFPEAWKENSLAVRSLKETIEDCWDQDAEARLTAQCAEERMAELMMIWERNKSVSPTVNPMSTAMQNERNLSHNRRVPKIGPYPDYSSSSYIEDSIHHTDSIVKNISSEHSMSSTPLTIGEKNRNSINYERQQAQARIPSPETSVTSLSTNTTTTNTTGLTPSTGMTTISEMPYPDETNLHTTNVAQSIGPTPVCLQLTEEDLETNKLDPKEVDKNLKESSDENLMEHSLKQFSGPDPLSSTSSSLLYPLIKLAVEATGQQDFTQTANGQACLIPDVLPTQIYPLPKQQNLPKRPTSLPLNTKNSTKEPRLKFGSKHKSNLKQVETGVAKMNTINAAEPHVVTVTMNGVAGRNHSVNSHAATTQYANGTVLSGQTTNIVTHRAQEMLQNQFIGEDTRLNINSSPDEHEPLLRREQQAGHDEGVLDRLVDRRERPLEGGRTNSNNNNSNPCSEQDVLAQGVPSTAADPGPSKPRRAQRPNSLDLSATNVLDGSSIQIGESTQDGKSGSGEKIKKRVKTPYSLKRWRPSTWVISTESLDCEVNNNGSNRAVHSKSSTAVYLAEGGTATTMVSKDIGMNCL
Sequence of Mast/stem cell growth factor receptor Kit (Homo sapiens) (P10721 whole entry): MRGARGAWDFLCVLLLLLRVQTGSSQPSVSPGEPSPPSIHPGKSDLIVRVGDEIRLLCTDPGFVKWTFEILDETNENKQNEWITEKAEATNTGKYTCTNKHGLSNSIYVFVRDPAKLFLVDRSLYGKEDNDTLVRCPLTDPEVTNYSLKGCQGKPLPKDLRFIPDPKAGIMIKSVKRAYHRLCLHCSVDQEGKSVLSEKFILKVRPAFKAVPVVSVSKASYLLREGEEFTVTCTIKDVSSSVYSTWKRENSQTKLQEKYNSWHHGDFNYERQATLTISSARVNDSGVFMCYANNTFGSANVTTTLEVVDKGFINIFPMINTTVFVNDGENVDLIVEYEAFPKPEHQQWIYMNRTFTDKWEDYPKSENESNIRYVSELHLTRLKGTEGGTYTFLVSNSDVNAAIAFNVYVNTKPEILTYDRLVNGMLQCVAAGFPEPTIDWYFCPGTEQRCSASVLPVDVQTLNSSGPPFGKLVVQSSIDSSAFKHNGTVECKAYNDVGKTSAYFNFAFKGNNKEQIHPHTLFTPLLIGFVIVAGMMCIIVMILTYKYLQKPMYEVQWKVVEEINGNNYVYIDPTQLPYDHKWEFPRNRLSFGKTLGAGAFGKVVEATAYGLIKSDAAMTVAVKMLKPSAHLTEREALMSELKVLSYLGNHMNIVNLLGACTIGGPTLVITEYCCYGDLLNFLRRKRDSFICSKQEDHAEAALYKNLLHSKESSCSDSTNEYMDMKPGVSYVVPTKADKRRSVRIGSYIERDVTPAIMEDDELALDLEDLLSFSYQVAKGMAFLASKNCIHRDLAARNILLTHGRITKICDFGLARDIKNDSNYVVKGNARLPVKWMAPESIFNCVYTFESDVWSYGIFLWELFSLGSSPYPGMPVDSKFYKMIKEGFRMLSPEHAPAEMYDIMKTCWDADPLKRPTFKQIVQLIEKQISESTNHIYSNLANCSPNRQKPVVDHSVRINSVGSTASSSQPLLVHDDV
Sequence of Cyclin-dependent kinase-like 1 (Homo sapiens) (Q00532 whole entry): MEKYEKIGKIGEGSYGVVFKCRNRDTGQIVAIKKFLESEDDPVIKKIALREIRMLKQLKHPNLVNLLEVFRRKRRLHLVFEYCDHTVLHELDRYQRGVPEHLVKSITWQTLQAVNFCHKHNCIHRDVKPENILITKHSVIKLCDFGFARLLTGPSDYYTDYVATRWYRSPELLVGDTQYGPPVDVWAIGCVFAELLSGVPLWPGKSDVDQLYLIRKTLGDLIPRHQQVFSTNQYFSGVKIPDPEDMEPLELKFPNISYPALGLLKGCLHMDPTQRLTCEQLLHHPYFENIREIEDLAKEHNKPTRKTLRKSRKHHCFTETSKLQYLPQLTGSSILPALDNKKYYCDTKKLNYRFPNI

Turning to `CN1C(=O)c2sccc2N(C)c2nc(Nc3ccc(S(N)(=O)=O)cc3)ncc21`, the clearance – broadly, the rate of elimination divided by the concentration – in series [1] was 65.8 mL/min/kg. Besides, the 50% inhibitory concentration (IC50) (commonly the midpoint of a concentration-inhibition curve) in series [2] worked out at 4040 nM; in series [12] it was 753 nM. Besides, the Activity in series [3] worked out at 91%; in series [4] it was 100%; in [5], 99%; in series [6] it was 100%; in series [8] it was 87%; in [10], 100%. Besides, the Activity came to 96% in series [13]; 96% in series [16]; 94% in series [17]; 100% in [18]; 26% in series [20]; 100% in series [22]. The inhibition entry in [7] and in series [21] was “Active” in each case. Further, the result in series [9] and in series [11] was Active. In [14], the AUC(0-inf) (as a rule, total exposure, with the tail of the curve extrapolated) stood at 1270 ng·h/mL. Also, the peak level in [15] (Cmax) was 1140 ng/mL. Besides, the dissociation constant (Kd) (in general, the equilibrium constant for the complex coming apart) in series [19] turned out to be 24 nM.
